Measured values from article PMC7825275 (Cancer chemotherapy and pharmacology, 2019).

Assays:
[1] = tested on: advanced solid malignancies; assay: Tumor response by RECIST 1.0, veliparib with carboplatin and paclitaxel; type: in vivo, human
Summary of the method: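 Tumor response followed RECIST 1.0 on CT or MRI. Scans were done every 2 cycles; for the first 46 subjects, the first scan was after cycle 3 and then every 2 cycles. Oral veliparib was given twice daily on days 1–7, with IV carboplatin/paclitaxel, in 21-day cycles, up to 6 cycles recommended.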

[2] = Veliparib plasma pharmacokinetics; type: in vivo, human
[3] = Adenoid cystic of lung, 1 evaluable, with carboplatin and paclitaxel
[4] = Adrenalcortical carcinoma, 1 evaluable, with carboplatin and paclitaxel
[5] = All Patients, 67 evaluable, with carboplatin and paclitaxel
[6] = Ampulla of Vater, 1 evaluable, with carboplatin and paclitaxel
[7] = Bladder, 6 evaluable, with carboplatin and paclitaxel
[8] = Breast, 13 evaluable, with carboplatin and paclitaxel
[9] = Carcinoma of unknown origin, 3 evaluable, with carboplatin and paclitaxel
[10] = Cervix, 1 evaluable, with carboplatin and paclitaxel
[11] = Cholangiocarcinoma, 2 evaluable, with carboplatin and paclitaxel
[12] = Esophageal, 2 evaluable, with carboplatin and paclitaxel
[13] = Head & Neck, 8 evaluable, with carboplatin and paclitaxel
[14] = Level 1: veliparib 10 mg BID, carboplatin AUC 6, paclitaxel 150 mg/m^2, 5 evaluable
[15] = Level 4: veliparib 40 mg BID, carboplatin AUC 6, paclitaxel 175 mg/m^2, 3 evaluable
[16] = Level 5: veliparib 40 mg BID, carboplatin AUC 6, paclitaxel 200 mg/m^2, 12 evaluable
[17] = Level 7B: veliparib 100 mg BID, carboplatin AUC 6, paclitaxel 200 mg/m^2, 14 evaluable
[18] = Level 8: veliparib 120 mg BID, carboplatin AUC 6, paclitaxel 200 mg/m^2, 8 evaluable
[19] = Lung, 16 evaluable, with carboplatin and paclitaxel
[20] = Melanoma, 9 evaluable, with carboplatin and paclitaxel
[21] = Myxoid chondrosarcoma, 1 evaluable, with carboplatin and paclitaxel
[22] = Prostate, 1 evaluable, with carboplatin and paclitaxel
[23] = Stomach, 1 evaluable, with carboplatin and paclitaxel
[24] = Uterine, 1 evaluable, with carboplatin and paclitaxel
[25] = patients, oral veliparib 10-120 mg BID

## C[C@]1(c2nc3c(C(N)=O)cccc3[nH]2)CCCN1 [veliparib]
[1]; [3]
  CR: 0
  ORR: 0/1 (0%)
  PD: 0
  PR: 0
[1]; [4]
  CR: 0
  ORR: 0/1 (0%)
  PD: 1
  PR: 0
[1]; [5]
  CR: 5
  ORR: 27/67 (40%)
  PD: 8
[1]; [6]
  CR: 0
  ORR: 0/1 (0%)
  PD: 0
  PR: 0
[1]; [7]
  CR: 1
  ORR: 3/6 (50%)
  PD: 1
  PR: 2
[1]; [8]
  CR: 3
  ORR: 9/13 (69%)
  PD: 2
  PR: 6
[1]; [9]
  CR: 0
  ORR: 1/3 (33%)
  PD: 0
  PR: 1
[1]; [10]
  CR: 0
  ORR: 0/1 (0%)
  PD: 1
  PR: 0
[1]; [11]
  CR: 0
  ORR: 0/2 (0%)
  PD: 0
  PR: 0
[1]; [12]
  CR: 0
  ORR: 0/2 (0%)
  PD: 0
  PR: 0
[1]; [13]
  CR: 0
  ORR: 3/8 (38%)
  PD: 0
  PR: 3
[1]; [14]
  CR: 0
  ORR: 2/5 (40%)
  PD: 1
  PR: 2
[1]; [15]
  CR: 0
  ORR: 1/3 (33%)
  PD: 0
  PR: 1
[1]; [16]
  CR: 2
  ORR: 6/12 (50%)
  PD: 1
  PR: 4
[1]; [17]
  CR: 0
  ORR: 3/14 (21%)
  PD: 3
  PR: 3
[1]; [18]
  CR: 0
  ORR: 4/8 (50%)
  PD: 1
  PR: 4
[1]; [19]
  CR: 1
  ORR: 7/16 (44%)
  PD: 2
  PR: 6
[1]; [20]
  CR: 0
  ORR: 1/9 (11%)
  PD: 1
  PR: 1
[1]; [21]
  CR: 0
  ORR: 0/1 (0%)
  PD: 0
  PR: 0
[1]; [22]
  CR: 0
  ORR: 1/1 (100%)
  PD: 0
  PR: 1
[1]; [23]
  CR: 0
  ORR: 1/1 (100%)
  PD: 0
  PR: 1
[1]; [24]
  CR: 0
  ORR: 1/1 (100%)
  PD: 0
  PR: 1
[2]; P=0.049 by exact Wilcoxon
  AUC on day 3 in the presence of carboplatin and paclitaxel (AUC0-12) vs day 1 veliparib alone (AUC0-inf): barely significantly lower than expected
[2]; day 1 vs day 3
  Cmax in the absence vs presence of carboplatin and paclitaxel: similar
[2]; for a 5.1 h half-life, not observed for Cmax nor AUC
  expected accumulation ratio by day 3 based on observed half-life: 1.20
[2]; human, plasma, po
  half-life: 5.1 h
[2]; [25]
  apparent clearance: 27.5 L/h
  exposure versus dose: increase linearly with dose
